Reference: ChEMBL document CHEMBL1833959, “Itraconazole side chain analogues: structure-activity relationship studies for inhibition of endothelial cell proliferation, vascular endothelial growth factor receptor 2 (VEGFR2) glycosylation, and hedgehog signaling” (2011)
The source made the active and inactive calls. No cut-off for these calls is given here.

Experiments:
[1] = target: Vascular endothelial growth factor receptor 2 (Homo sapiens) (UniProt P35968); test: Inhibition of VEGFR2 glycosylation in human HUVEC cells at 2 uM after 24 hrs by Western blot analysis; type: cell-based
Sequence of Vascular endothelial growth factor receptor 2 (Homo sapiens) (P35968 whole entry): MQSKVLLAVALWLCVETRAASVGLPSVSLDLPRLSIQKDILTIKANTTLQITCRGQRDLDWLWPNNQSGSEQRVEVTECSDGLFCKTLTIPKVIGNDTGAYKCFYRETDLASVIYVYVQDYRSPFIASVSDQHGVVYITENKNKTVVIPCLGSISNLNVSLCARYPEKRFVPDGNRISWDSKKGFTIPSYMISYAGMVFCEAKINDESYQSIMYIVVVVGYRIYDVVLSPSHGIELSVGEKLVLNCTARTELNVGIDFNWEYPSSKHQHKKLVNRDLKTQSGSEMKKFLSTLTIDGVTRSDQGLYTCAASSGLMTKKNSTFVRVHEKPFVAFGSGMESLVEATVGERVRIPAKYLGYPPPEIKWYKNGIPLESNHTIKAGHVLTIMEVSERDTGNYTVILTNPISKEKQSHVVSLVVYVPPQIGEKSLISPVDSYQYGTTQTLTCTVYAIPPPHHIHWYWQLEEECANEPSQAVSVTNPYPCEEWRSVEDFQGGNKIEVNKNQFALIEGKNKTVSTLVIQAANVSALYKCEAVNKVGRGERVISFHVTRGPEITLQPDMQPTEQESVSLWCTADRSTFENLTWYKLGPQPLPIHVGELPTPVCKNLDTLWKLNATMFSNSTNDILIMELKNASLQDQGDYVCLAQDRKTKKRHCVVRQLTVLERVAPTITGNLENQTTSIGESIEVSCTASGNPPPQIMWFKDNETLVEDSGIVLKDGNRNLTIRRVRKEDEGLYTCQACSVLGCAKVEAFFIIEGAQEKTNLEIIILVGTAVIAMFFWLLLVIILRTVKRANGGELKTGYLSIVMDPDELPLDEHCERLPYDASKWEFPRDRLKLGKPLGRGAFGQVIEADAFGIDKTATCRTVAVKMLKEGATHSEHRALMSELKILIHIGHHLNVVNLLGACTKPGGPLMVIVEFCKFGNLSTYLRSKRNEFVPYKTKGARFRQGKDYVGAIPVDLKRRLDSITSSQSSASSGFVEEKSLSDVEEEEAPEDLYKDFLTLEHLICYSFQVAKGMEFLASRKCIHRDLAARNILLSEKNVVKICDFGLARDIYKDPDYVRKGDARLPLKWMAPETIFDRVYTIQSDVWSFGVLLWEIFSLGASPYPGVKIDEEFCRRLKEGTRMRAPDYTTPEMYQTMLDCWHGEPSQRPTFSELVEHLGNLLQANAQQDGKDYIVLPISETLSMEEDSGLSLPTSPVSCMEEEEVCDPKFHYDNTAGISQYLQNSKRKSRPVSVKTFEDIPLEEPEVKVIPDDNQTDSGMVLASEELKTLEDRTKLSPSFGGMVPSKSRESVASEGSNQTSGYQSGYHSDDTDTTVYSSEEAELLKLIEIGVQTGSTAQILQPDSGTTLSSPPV
In short: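 Pooled HUVEC (passage ≤8, EGM-2) seeded 5 × 10^4 per well, recovered overnight, then given fresh media with analogue added from 200X DMSO stocks; 24 h exposure. Cells lysed in 2X SDS sample buffer (ice 10 min, boiled 10 min), 6% SDS-PAGE, PVDF blot probed with anti-VEGFR2 and HRP anti-rabbit IgG, ECL detection.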

HUVEC [2] = test: Ratio of itraconazole IC50 to compound IC50 for antiangiogenic activity in human HUVEC cells assessed as inhibition of cell proliferation; type: functional
[3] = Inhibition of hedgehog signaling pathway in mouse Ptch+/- p53-/- medulloblastoma cells assessed as inhibition of receptor-mediated Gli1 transcriptional activity at antiproliferative IC90 concentration after 24 hrs by RT-PCR analysis relative to control
[4] = Ratio of itraconazole IC50 to compound IC50 for antiproliferative activity against mouse Ptch+/- p53-/- medulloblastoma cells isolated from allografts in nude Harlan mouse after 96 hrs; type: functional, Medulloblastoma cell
In short: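 Ptch−/+;p53−/− MB cells from nude-mouse allografts (ficoll-purified, three neurosphere passages, CD15 confirmed by flow cytometry) disaggregated and seeded in NBMedia with multiple analogue concentrations for 96 h. Cell number read by MTS-type CellTiter 96 AQueous absorbance; IC50 fitted from dose–response curves of mean corrected absorbance normalized to control, expressed relative to itraconazole.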

HUVEC [5] = test: Ratio of itraconazole IC50 to compound […] for antiangiogenic activity in human HUVEC cells assessed as inhibition of cell proliferation; type: functional

SMILES | inhibition [1] | Ratio IC50 (HUVEC [2]) | fold change (FC) [3] | Ratio IC50 [4] | Ratio (HUVEC [5])
N#CCCCCCn1ncn(-c2ccc(N3CCN(c4ccc(OC[C@@H]5CO[C@@](Cn6cncn6)(c6ccc(Cl)cc6Cl)O5)cc4)CC3)cc2)c1=O | Active | 0.18 | 0.16 | 0.84 | –
CCC1(Cn2ncn(-c3ccc(N4CCN(c5ccc(OC[C@@H]6CO[C@@](Cn7cncn7)(c7ccc(Cl)cc7Cl)O6)cc5)CC4)cc3)c2=O)COC1 | Active | 0.77 | 0.16 | 0.74 | –
CC/C=C/CCn1ncn(-c2ccc(N3CCN(c4ccc(OC[C@@H]5CO[C@@](Cn6cncn6)(c6ccc(Cl)cc6Cl)O5)cc4)CC3)cc2)c1=O | inactive | 1.57 | < 0.15 | 0.63 | –
Cn1ncn(-c2ccc(N3CCN(c4ccc(OC[C@@H]5CO[C@@](Cn6cncn6)(c6ccc(Cl)cc6Cl)O5)cc4)CC3)cc2)c1=O | inactive | 4 | > 0.45 | 2.71 | –
CC[C@H](C)n1ncn(-c2ccc(N3CCN(c4ccc(OC[C@H]5CO[C@@](Cn6cncn6)(c6ccc(Cl)cc6Cl)O5)cc4)CC3)cc2)c1=O | Active | 3.1 | – | 2.1 | –
O=C(c1ccccc1)c1ccc(OCCCCCCn2ncn(-c3ccc(N4CCN(c5ccc(OC[C@@H]6CO[C@@](Cn7cncn7)(c7ccc(Cl)cc7Cl)O6)cc5)CC4)cc3)c2=O)cc1 | inactive | >69.9 | > 0.45 | 0.8 | –
CCCCn1ncn(-c2ccc(N3CCN(c4ccc(OC[C@@H]5CO[C@@](Cn6cncn6)(c6ccc(Cl)cc6Cl)O5)cc4)CC3)cc2)c1=O | inactive | 2.1 | > 0.45 | 0.7 | –
CC[C@H](C)n1ncn(-c2ccc(N3CCN(c4ccc(OC[C@@H]5CO[C@@](Cn6cncn6)(c6ccc(Cl)cc6Cl)O5)cc4)CC3)cc2)c1=O | Active | 0.8 | – | 1.3 | –
CC[C@@H](C)n1ncn(-c2ccc(N3CCN(c4ccc(OC[C@@H]5CO[C@](Cn6cncn6)(c6ccc(Cl)cc6Cl)O5)cc4)CC3)cc2)c1=O | inactive | 3.7 | – | 2.3 | –
CCCCCn1ncn(-c2ccc(N3CCN(c4ccc(OC[C@@H]5CO[C@@](Cn6cncn6)(c6ccc(Cl)cc6Cl)O5)cc4)CC3)cc2)c1=O | inactive | 1.09 | < 0.15 | 0.66 | –
CCC(CC)n1ncn(-c2ccc(N3CCN(c4ccc(OC[C@@H]5CO[C@@](Cn6cncn6)(c6ccc(Cl)cc6Cl)O5)cc4)CC3)cc2)c1=O | Active | 1.1 | < 0.15 | 0.54 | –
CCC(C)n1ncn(-c2ccc(N3CCN(c4ccc(OCC5COC(Cn6cncn6)(c6ccc(Cl)cc6Cl)O5)cc4)CC3)cc2)c1=O (stereo not drawn) [ITRACONAZOLE] | Active | 1 | < 0.15 | 1 | –
CC(C)CCn1ncn(-c2ccc(N3CCN(c4ccc(OC[C@@H]5CO[C@@](Cn6cncn6)(c6ccc(Cl)cc6Cl)O5)cc4)CC3)cc2)c1=O | Active | 1.42 | < 0.15 | 0.41 | –
CCCC(C)n1ncn(-c2ccc(N3CCN(c4ccc(OC[C@@H]5CO[C@@](Cn6cncn6)(c6ccc(Cl)cc6Cl)O5)cc4)CC3)cc2)c1=O (mixture of isomers) | Active | 0.75 | < 0.15 | 0.38 | –
CC[C@@H](C)n1ncn(-c2ccc(N3CCN(c4ccc(OC[C@@H]5CO[C@@](Cn6cncn6)(c6ccc(Cl)cc6Cl)O5)cc4)CC3)cc2)c1=O | Active | 1.1 | – | 1.4 | –
CC[C@H](C)n1ncn(-c2ccc(N3CCN(c4ccc(OC[C@H]5CO[C@](Cn6cncn6)(c6ccc(Cl)cc6Cl)O5)cc4)CC3)cc2)c1=O | Active | 1.6 | – | 1.3 | –
CCC#CCCn1ncn(-c2ccc(N3CCN(c4ccc(OC[C@@H]5CO[C@@](Cn6cncn6)(c6ccc(Cl)cc6Cl)O5)cc4)CC3)cc2)c1=O | inactive | 1.09 | < 0.15 | 1.07 | –

SMILES | inhibition [1] | Ratio IC50 (HUVEC [2]) | fold change (FC) [3] | Ratio IC50 [4] | Ratio (HUVEC [5])
C#CCCCn1ncn(-c2ccc(N3CCN(c4ccc(OC[C@H]5CO[C@](Cn6cncn6)(c6ccc(Cl)cc6Cl)O5)cc4)CC3)cc2)c1=O | inactive | 0.14 | < 0.15 | 0.71 | –
CC[C@@H](C)n1ncn(-c2ccc(N3CCN(c4ccc(OC[C@H]5CO[C@](Cn6cncn6)(c6ccc(Cl)cc6Cl)O5)cc4)CC3)cc2)c1=O | Active | 2.5 | – | 1.7 | –
CC/C=C\CCn1ncn(-c2ccc(N3CCN(c4ccc(OC[C@@H]5CO[C@@](Cn6cncn6)(c6ccc(Cl)cc6Cl)O5)cc4)CC3)cc2)c1=O | inactive | 0.73 | < 0.15 | 0.94 | –
[N-]=[N+]=NCCCCCCn1ncn(-c2ccc(N3CCN(c4ccc(OC[C@@H]5CO[C@@](Cn6cncn6)(c6ccc(Cl)cc6Cl)O5)cc4)CC3)cc2)c1=O | Active | 0.3 | 0.16 | 0.7 | –
CC1(CCn2ncn(-c3ccc(N4CCN(c5ccc(OC[C@@H]6CO[C@@](Cn7cncn7)(c7ccc(Cl)cc7Cl)O6)cc5)CC4)cc3)c2=O)N=N1 | Active | >13.8 | 0.16 | 1.32 | –
O=c1n(-c2ccc(N3CCN(c4ccc(OC[C@@H]5CO[C@@](Cn6cncn6)(c6ccc(Cl)cc6Cl)O5)cc4)CC3)cc2)cnn1CC1CCCC1 | Active | 0.5 | 0.16 | 0.5 | –
CC(C)n1ncn(-c2ccc(N3CCN(c4ccc(OC[C@@H]5CO[C@@](Cn6cncn6)(c6ccc(Cl)cc6Cl)O5)cc4)CC3)cc2)c1=O | inactive | 2.18 | > 0.45 | 1.06 | –
CC[C@@H](C)n1ncn(-c2ccc(N3CCN(c4ccc(OC[C@H]5CO[C@@](Cn6cncn6)(c6ccc(Cl)cc6Cl)O5)cc4)CC3)cc2)c1=O | inactive | 3.9 | – | 1.7 | –
CCCCCCCCn1ncn(-c2ccc(N3CCN(c4ccc(OC[C@@H]5CO[C@@](Cn6cncn6)(c6ccc(Cl)cc6Cl)O5)cc4)CC3)cc2)c1=O | inactive | – | < 0.15 | 0.67 | 2.24
O=c1n(-c2ccc(N3CCN(c4ccc(OC[C@@H]5CO[C@@](Cn6cncn6)(c6ccc(Cl)cc6Cl)O5)cc4)CC3)cc2)cnn1C1CCCCC1 | Active | 0.44 | > 0.45 | 0.37 | –
O=c1n(-c2ccc(N3CCN(c4ccc(OC[C@@H]5CO[C@@](Cn6cncn6)(c6ccc(Cl)cc6Cl)O5)cc4)CC3)cc2)cnn1CCCCCCc1ccccc1 | inactive | – | < 0.15 | 0.69 | 1.45
CC1(CCCCCCCn2ncn(-c3ccc(N4CCN(c5ccc(OC[C@@H]6CO[C@@](Cn7cncn7)(c7ccc(Cl)cc7Cl)O6)cc5)CC4)cc3)c2=O)N=N1 | inactive | – | > 0.45 | 1.18 | 1.1
CCCn1ncn(-c2ccc(N3CCN(c4ccc(OC[C@@H]5CO[C@@](Cn6cncn6)(c6ccc(Cl)cc6Cl)O5)cc4)CC3)cc2)c1=O | Active | 1.06 | < 0.15 | 1.01 | –
CC(C)Cn1ncn(-c2ccc(N3CCN(c4ccc(OC[C@@H]5CO[C@@](Cn6cncn6)(c6ccc(Cl)cc6Cl)O5)cc4)CC3)cc2)c1=O | Active | 1.32 | > 0.45 | 0.86 | –
CC[C@H](C)n1ncn(-c2ccc(N3CCN(c4ccc(OC[C@@H]5CO[C@](Cn6cncn6)(c6ccc(Cl)cc6Cl)O5)cc4)CC3)cc2)c1=O | Active | 3.2 | – | 1.5 | –
O=c1[nH]ncn1-c1ccc(N2CCN(c3ccc(OC[C@@H]4CO[C@@](Cn5cncn5)(c5ccc(Cl)cc5Cl)O4)cc3)CC2)cc1 | inactive | 2.78 | < 0.15 | 0.89 | –
CCn1ncn(-c2ccc(N3CCN(c4ccc(OC[C@@H]5CO[C@@](Cn6cncn6)(c6ccc(Cl)cc6Cl)O5)cc4)CC3)cc2)c1=O | inactive | 2.94 | > 0.45 | 1.62 | –
